Published values collected from several papers.
Lines come from different studies, so protocols differ.
Target: Aurora kinase C (AURKC, Homo sapiens, UniProt Q9UQB9)
One construct used (Q9UQB9 1-309): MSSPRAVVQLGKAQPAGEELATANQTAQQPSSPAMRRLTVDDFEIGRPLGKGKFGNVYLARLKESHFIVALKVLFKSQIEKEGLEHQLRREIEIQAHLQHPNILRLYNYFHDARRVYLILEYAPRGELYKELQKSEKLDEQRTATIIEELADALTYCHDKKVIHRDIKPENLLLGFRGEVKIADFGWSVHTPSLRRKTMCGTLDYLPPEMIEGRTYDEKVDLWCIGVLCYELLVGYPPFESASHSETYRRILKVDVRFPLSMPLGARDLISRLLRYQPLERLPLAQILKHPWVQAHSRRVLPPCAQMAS

| SMILES | assay | conditions | remaining binding [%] |
| --- | --- | --- | --- |
| CN(C)c1ncc(F)c(-c2cnn3ncccc23)n1 | binding | 1 µM | 100 |
| C=CC(=O)N1CCC(C(=O)NCC(=O)N2CCN(c3nc(-c4cnc(N)nc4C(F)F)nc(N4CCOCC4)n3)CC2)CC1 | binding, competition with immobilised ligand | 1 µM | 100 |
| N[C@@H]1CCN(c2nccc(-c3cnn4ncccc34)n2)C1 | binding | 1 µM | 100 |
| CCN1CCN(Cc2ccc(C(=O)Nc3ccc(C)c(Oc4ccc5c(c4)CC(=O)N5)c3)cc2C(F)(F)F)CC1 | binding, competition with immobilised ligand | 1 µM | 91 |
| O=C(NCC1CCOCC1)c1n[nH]cc1NC(=O)c1c(F)cccc1F | binding, competition with immobilised ligand | 1 µM | 79 |
| CN(CCCC(F)(F)F)c1nccc(-c2cnn3ncccc23)n1 | binding | 1 µM | 100 |
| O=C(NCCCN1CCOCC1)c1ccc(Nc2nccc(-c3cc4ccccc4s3)n2)cc1 | binding, competition with immobilised ligand | 1 µM | 32 |
| C[C@H]1CCN(c2nccc(-c3cnn4ncccc34)n2)C1 | binding | 1 µM | 95 |
| CC(=O)Nc1c(C(C)=O)c(=O)n(C)c2nc(-c3ccc(Cl)cc3Cl)c(-c3ccc(Cl)cc3)cc12 | cell-free assay, competition with immobilised ligand | 1 µM | 100 |
| C[C@@H](c1ccc(-n2cnc3c(N)ncnc32)cc1)N1CCc2nn(C)c(Cc3ccccc3)c2C1=O | binding, competition with immobilised ligand | 0.1 µM | 79 |
| COc1ccc2c(c1)O[C@H](c1ccc(OC)c(OC)c1)C[C@@H]2NC(=O)C1(c2ccc3c(c2)OC(F)(F)O3)CC1 | cell-free assay, competition with immobilised ligand | 1 µM | 100 |
| CNC(=O)[C@@H]1CC[C@@H](n2c(-c3ccc4cnccc4c3)nc3ccc(C(=O)NCc4cccc(C(N)=O)c4)cc32)C1 | binding, competition with immobilised ligand | 1 µM | 100 |
| COc1ccc2c(O[C@@H]3C[C@H]4C(=O)N[C@]5(C(=O)O)CC5/C=C\CCCCC[C@H](NC(=O)OC5CCCC5)C(=O)N4C3)cc(-c3csc(NC(=O)C(C)C)n3)nc2c1C (stereo partly shown) | cell-free assay, competition with immobilised ligand | 1 µM | 96 |
| c1cncc(-c2cccc(Nc3nccc(NC4CCCCC4)n3)c2)c1 | binding, competition with immobilised ligand | 10 µM | 5.5 |
| CO[C@H]1CC[C@H](CNc2ccc(S(=O)(=O)NC(=O)c3ccc(N4CCN(CC5=C(c6ccc(Cl)cc6)CC(C)(C)CC5)CC4)cc3Oc3cnc4[nH]ccc4c3)cc2[N+](=O)[O-])CC1 | cell-free assay, competition with immobilised ligand | 1 µM | 87 |
| O=C(c1ccc(Nc2ncc(Cl)c(-c3ccc(Cl)s3)n2)cc1)N1CCC(N2CCCC2)CC1 | binding, competition with immobilised ligand | 1 µM | 2.8 |
| COc1ccnn2ncc(-c3ccnc(N(C)C)n3)c12 | binding | 1 µM | 100 |
| O=C(NC[C@@H]1[C@H]2CN(C(=O)OCc3cc(C(F)(F)F)cc(C(F)(F)F)c3)C[C@@H]12)c1ccc2[nH]nnc2c1 | cell-free assay, competition with immobilised ligand | 1 µM | 91 |
| CN(C)c1nccc(-c2cnc3ncccn23)n1 | binding | 1 µM | 100 |
| O=C(c1ccc(Nc2ncc(Cl)c(-c3cc4ccccc4s3)n2)cc1)N1CCC(N2CCCC2)CC1 | binding, competition with immobilised ligand | 1 µM | 1.8 |
| CN(C)c1nccc(-c2cnn3ncccc23)n1 | binding | 1 µM | 100 |
| O=C(O)[C@@H]1[C@@H](Cn2nnc3ccccc3c2=O)CC[C@H]1C(=O)c1ccc(OCCC2CCOCC2)cc1 | cell-free assay, competition with immobilised ligand | 1 µM | 100 |
